Test results published in ChEMBL document CHEMBL1133797, “Synthesis and structure--activity analysis of novel dihydropyridine derivatives to overcome multidrug resistance” (Bioorg Med Chem Lett, 2001).

Tests used:
KB 3-1 = test: Resistance index determined as the ratio of IC50 of doxorubicin with compound (1 ug/mL) in KB VJ300 cells divided by the control tested in vitro; type: functional, Homo sapiens
Rattus norvegicus = organism: Rattus norvegicus; test: Calcium antagonistic activity determined by the inhibitory effect on high-potassium depolarization-induced contracture in isolated rat aorta.; type: functional
Mus musculus [1] = test: Survival days of vincristine (0.1 mg/kg, ip) treated mice after 100 mg/kg, ip dose divided by survival days of mice treated by vincristine (0.1 mg/kg, ip) alone; type: functional; details: route intraperitoneal
Method in brief: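 Mice bearing P388 leukemia cells were given vincristine 0.1 mg/kg ip together with the test agent at 100 mg/kg ip. Survival days were recorded. Antitumor activity (%) is survival days with the combination divided by survival days of mice given vincristine 0.1 mg/kg ip alone.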

Mus musculus [2] = test: Survival days of vincristine (0.1 mg/kg, ip) treated mice after 30 mg/kg, ip dose divided by survival days of mice treated by vincristine (0.1 mg/kg, ip) alone; type: functional; details: route intraperitoneal
Method in brief: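 In P388 leukemia-bearing mice, the test agent was dosed at 30 mg/kg ip with vincristine 0.1 mg/kg ip. Survival time was recorded. The value (%) is the ratio of survival days under the combination to survival days under vincristine 0.1 mg/kg ip alone.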

Row | Compound | Resistance index (KB 3-1) | IC50 (Rattus norvegicus) [µM] | Activity (Mus musculus [1]) [%] | Activity (Mus musculus [2]) [%]
1 | CCCCCC1C(C(=O)OCCc2ccc(N(C)C)cc2)=C(C)N=C(C)/C1=C(/O)OCCCN1CCN(C(c2ccccc2)c2ccccc2)CC1 (stereo unspecified) | 23.5 | – | – | –
2 | CCCCCC1C(C(=O)OCCCc2ccccc2)=C(C)N=C(C)/C1=C(/O)OCCCc1ccccc1 (stereo unspecified) | 22.7 | – | – | –
3 | CCCCCC1C(C(=O)OCCN(C)Cc2ccccc2)=C(C)N=C(C)/C1=C(/O)OCCN(C)Cc1ccccc1 (stereo unspecified) | 3.9 | 115 | 128 | –
4 | CCCCCC1C(C(=O)OCCCc2ccccn2)=C(C)N=C(C)/C1=C(/O)OCCCN1CCN(C(c2ccccc2)c2ccccc2)CC1 (stereo unspecified) | 1.7 | – | 120 | –
5 | CCCCCC1C(C(=O)OCCCc2cccnc2)=C(C)N=C(C)/C1=C(/O)OCCCN1CCN(C(c2ccccc2)c2ccccc2)CC1 (stereo unspecified) | 1.1 | 175 | – | 143
6 | CCCCCC1C(C(=O)OCCN(C)Cc2ccccc2)=C(C)N=C(C)/C1=C(/O)OCCCc1cccnc1 (stereo unspecified) | 1.4 | 135 | 144 | –
7 | CC1=NC(C)=C(C(=O)OCc2ccncc2)C(C2=C(C)SCCS2)/C1=C(\O)OCc1ccncc1 (stereo unspecified) | – | 8.7 | – | –
8 | CCCCCC1C(C(=O)OCCc2ccc(N(C)C)cc2)=C(C)N=C(C)/C1=C(/O)OCCc1ccc(N(C)C)cc1 (stereo unspecified) | 11.2 | – | – | –
9 | CCCCCC1C(C(=O)OCCCc2cccnc2)=C(C)N=C(C)/C1=C(/O)OCCCc1cccnc1 (stereo unspecified) | 2 | 46 | 161 | –
10 | CCCCCC1C(C(=O)OCCCc2ccncc2)=C(C)N=C(C)/C1=C(/O)OCCCN1CCN(C(c2ccccc2)c2ccccc2)CC1 (stereo unspecified) | 1 | – | – | –
11 | CCCCCC1C(C(=O)O/C=C/Cc2cccnc2)=C(C)N=C(C)/C1=C(/O)O/C=C/Cc1cccnc1 (stereo unspecified) | 1.8 | – | 89 | –
12 | CCCCCC1C(C(=O)OCCCc2cccnc2)=C(C)N=C(C)/C1=C(/O)OCCCN1CCN(Cc2ccccc2)CC1 (stereo unspecified) | 1 | 33 | 150 | –
13 | CCCCCC1C(C(=O)OCCCN2CCN(Cc3ccccc3)CC2)=C(C)N=C(C)/C1=C(/O)OCCCN1CCN(Cc2ccccc2)CC1 (stereo unspecified) | 1.1 | 230 | 127 | –
14 | CCCCCC1C(C(=O)OCCc2ccc(N(C)C)cc2)=C(C)N=C(C)/C1=C(/O)OCCCc1cccnc1 (stereo unspecified) | 1.8 | 45 | 125 | –
15 | COC(=O)C1=C(C)NC(C)=C(C(=O)OCCN(C)Cc2ccccc2)C1c1cccc([N+](=O)[O-])c1 (stereo unspecified) [NICARDIPINE] | – | 1.4 | – | –
